pIC50: −log10 of the molar value. *1 amine or outer side, *2 acyl side, *3 side chain or, on linkers, in order; H or OH if unused. Where a SMILES comes first, the peptide text is derived from it. Bridges are numbered along the chain shown (N, C = ends). Roman numbers before positions name the chains, in order. [ ]: non-standard residue; d: D form. Actinocin(1to9) = Cc1c2oc3c(C)ccc(C(=O)[*:2])c3nc-2c(C(=O)[*:1])c(N)c1=O; NMeV = CN[C@H](C(=O)O)C(C)C; Sar = CNCC(=O)O
Legend:
HepG2 = experiment: Concentration required to reduce proliferation of human hepatocellular carcinoma (HepG-2) cell line by 50% as determined by the MTT method; format: functional, cell-based
Summary of the method: (§1)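 Solid-tumour-derived cells (and fibroblasts) were seeded in exponential growth at 5×10^4 cells/mL and allowed to adhere for 16 h before serial drug dilutions were added (DMSO stock 200 μM, diluted in medium). MTT viability was read 4 days later. Untreated controls went through at least three rounds of multiplication. IC50 came from linear regression of % growth versus untreated control, mean of three independent determinations.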

CCRF-SB = experiment: Concentration required to reduce proliferation of human acute B-lymphoblastic (CCRF-SB) cell line by 50% as determined by the MTT method; format: functional, cell-based
Summary of the method: (§2)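 Leukemia/lymphoma cells grown in RPMI 1640 with 10% FCS, 37 °C, humidified 5% CO2. Compounds were dissolved in DMSO (200 μM initial) and serially diluted in medium. Exponentially growing cells were resuspended at 1×10^5 cells/mL with the drug dilutions. Viability was read by MTT after 96 h at 37 °C. Growth was taken as % of untreated controls, and IC50 came from linear regression. Values are the mean of three independent determinations.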

SK-MEL-28 = experiment: Concentration required to reduce proliferation of human melanoma (SKMEL-28) cell line by 50% as determined by the MTT method; format: functional, cell-based; summary of the method: as §1
MCF7 = experiment: Concentration required to reduce proliferation of human breast adenocarcinoma (MCF-7) cell line by 50% as determined by the MTT method; format: functional, cell-based; summary of the method: as §1
DU-145 = experiment: Concentration required to reduce proliferation of human prostate carcinoma (DU-145) cell line by 50% as determined by the MTT method; format: functional, cell-based; summary of the method: as §1
MT4 = experiment: Concentration required to reduce proliferation of CD4+ human acute T-lymphoblastic leukemia (MT-4) cell line by 50% as determined by the MTT method; format: functional, cell-based; summary of the method: as §2
CCRF-CEM = experiment: Concentration required to reduce proliferation of CD4+ human acuteT-lymphoblastic leukemia (CCRF-CEM) cell line by 50% as determined by the MTT method; format: functional, cell-based; summary of the method: as §2
SK-MES-1 = experiment: Concentration required to reduce proliferation of human lung squamous carcinoma (SKMES-1) cell line by 50% as determined by the MTT method; format: functional, cell-based; summary of the method: as §1
CRL-7065 cell line = experiment: Concentration required to reduce proliferation of human foreskin fibroblasts (CRL7065) cell line by 50% as determined by the MTT method; format: functional, cell-based; summary of the method: as §1
WIL2-NS = experiment: Concentration required to reduce proliferation of human splenic B-lymphoblastoid (Wil2-NS) cell line by 50% as determined by the MTT method; format: functional, cell-based; summary of the method: as §2
KB [1] = experiment: Concentration required to reduce proliferation of KB subclones passaged in the presence of vincristine 0.02 uM (KBV20C) cell line by 50% as determined by the MTT method; conditions: Homo sapiens
KB [2] = experiment: Concentration required to reduce proliferation of KB subclones passaged in the presence of etoposide 7 uM (KB7D) cell line by 50% as determined by the MTT method; format: functional, cell-based; conditions: Homo sapiens
Summary of the method: (§3)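 Adherent cultures were seeded at 5×10^4 cells/mL, attached for 16 h, then exposed to serial drug dilutions. MTT viability was read after 4 days, with controls completing at least three doublings. IC50 came from linear regression, mean ±SD of three independent determinations.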

KB [3] = experiment: Concentration required to reduce proliferation of KB subclones passaged in the presence of doxorubicin 0.09 uM (KBMDR) cell line by 50% as determined by the MTT method; format: functional, cell-based; conditions: Homo sapiens; summary of the method: as §3
KB [4] = experiment: Concentration required to reduce proliferation of KB human nasopharyngeal carcinoma (KBWT) cell line by 50% as determined by the MTT method; format: functional, cell-based; summary of the method: as §3

pIC50 (HepG2) | pIC50 (CCRF-SB) | pIC50 (SK-MEL-28) | pIC50 (MCF7) | pIC50 (DU-145) | pIC50 (CCRF-CEM) | pIC50 (SK-MES-1) | pIC50 (KB [1]) | pIC50 (KB [2]) | pIC50 (KB [3]) | pIC50 (KB [4]) | SMILES | pIC50 (MT4) | pIC50 (CRL-7065 cell line) | pIC50 (WIL2-NS)
6.05 | 7.05 | 6.70 | 6.00 | 6.00 | 7.70 | 6.00 |  |  |  |  | CCOC(=O)C1=CC2C(=O)c3ncccc3C(=O)C2C(c2ccc(C)cc2)=N1 (configuration not stated) | 6.52 | 7.15 | 7.52
5.70 | 6.05 | 6.00 | 6.05 | 5.82 | 5.82 | 5.92 |  |  |  |  | CCOC(=O)C1=CC2C(=O)c3cccnc3C(=O)C2C(c2ccc(OC)cc2)=N1 (configuration not stated) | 6.00 | 5.82 | 5.68
5.70 | 6.15 | 6.10 | 6.30 | 5.82 | 6.10 | 6.30 |  |  |  |  | CCOC(=O)C1=CC2C(=O)c3cccnc3C(=O)C2C(c2ccc(Cl)cc2)=N1 (configuration not stated) | 6.15 | 6.05 | 5.70
6.05 | 6.05 | 6.05 | 6.00 | 6.00 | 5.92 | 6.00 |  |  |  |  | CCOC(=O)C1=CC2C(=O)c3ncccc3C(=O)C2C(c2ccc(N(C)C)cc2)=N1 (configuration not stated) | 6.05 |  | 5.85
6.22 | 8.00 | 6.70 | 6.70 | 7.10 | 7.15 | 7.00 |  |  |  |  | CCOC(=O)C1(N)CSC2=C1C(=O)c1ncccc1C2=O (configuration not stated) | 7.70 | 7.05 | 7.22
5.66 | 5.66 | 5.72 | 5.80 | 5.72 | 5.64 | 5.74 |  |  |  |  | CCOC(=O)C1=CC2C(=O)c3cccnc3C(=O)C2C(c2ccc(N(C)C)cc2)=N1 (configuration not stated) | 5.70 |  | 5.60
5.64 | 6.10 | 6.05 | 6.22 | 5.89 | 5.89 | 6.30 |  |  |  |  | CCOC(=O)C1=CC2C(=O)c3cccnc3C(=O)C2C(c2ccc(Br)cc2)=N1 (configuration not stated) | 6.15 | 5.89 | 5.68
7.15 | 8.70 | 9.00 | 7.10 | 8.00 | 7.30 | 8.00 | 6.70 | 6.40 | 6.52 | 7.10 | CCOC(=O)C1=CC2C(=O)c3ncccc3C(=O)C2C(c2ccc([N+](=O)[O-])cc2)=N1 (configuration not stated) | 9.00 |  | 9.00
6.00 | 6.22 | 6.10 | 6.52 | 6.00 | 6.15 | 6.52 |  |  |  |  | CCOC(=O)C1=CC2C(=O)c3cccnc3C(=O)C2C(c2ccccc2)=N1 (configuration not stated) | 6.15 |  | 6.00
5.72 | 6.00 | 5.89 | 5.80 | 5.72 | 6.00 | 5.92 |  |  |  |  | CCOC(=O)C1=CC2C(=O)c3cccnc3C(=O)C2C(c2ccc(C)cc2)=N1 (configuration not stated) | 6.00 |  | 5.60
6.30 | 6.22 | 5.96 | 6.30 | 5.92 | 5.70 | 6.05 |  |  |  |  | CCOC(=O)C1(N)CSC2=C1C(=O)c1cccnc1C2=O (configuration not stated) | 6.30 | 5.77 | 5.51
6.00 | 7.00 | 6.52 | 5.82 | 5.82 | 7.00 | 5.80 |  |  |  |  | CCOC(=O)C1=CC2C(=O)c3ncccc3C(=O)C2C(c2ccc(OC)cc2)=N1 (configuration not stated) | 6.40 |  | 7.05
6.40 | 8.15 | 6.70 | 6.52 | 7.52 | 6.82 | 7.30 |  |  |  |  | CCOC(=O)C1=CC2C(=O)c3ncccc3C(=O)C2C(c2ccc(Cl)cc2)=N1 (configuration not stated) | 8.22 | 7.40 | 8.00
5.70 | 8.00 | 6.10 | 6.30 | 5.82 | 6.70 | 6.30 |  |  |  |  | CCOC(=O)C1=CC2C(=O)c3ncccc3C(=O)C2C(c2ccccc2)=N1 (configuration not stated) | 7.82 |  | 7.70
6.52 | 8.00 | 6.70 | 6.70 | 7.30 | 6.70 | 7.05 |  |  |  |  | CCOC(=O)C1=CC2C(=O)c3ncccc3C(=O)C2C(c2ccc(Br)cc2)=N1 (configuration not stated) | 8.00 | 7.30 | 7.70
6.30 | 7.82 | 6.70 | 6.70 | 7.00 | 6.64 | 7.10 |  |  |  |  | CCOC(=O)C1=CC2C(=O)c3cccnc3C(=O)C2C(c2ccc([N+](=O)[O-])cc2)=N1 (configuration not stated) | 8.00 |  | 7.52
 |  |  |  |  |  |  | 7.30 | 6.70 | 6.70 | 8.40 | Cc1c2oc3c(C)ccc(C(=O)N[C@@H]4C(=O)N[C@H](C(C)C)C(=O)N5CCC[C@H]5C(=O)N(C)CC(=O)N(C)[C@@H](C(C)C)C(=O)O[C@@H]4C)c3nc-2c(C(=O)N[C@@H]2C(=O)N[C@H](C(C)C)C(=O)N3CCC[C@H]3C(=O)N(C)CC(=O)N(C)[C@@H](C(C)C)C(=O)O[C@@H]2C)c(N)c1=O [DACTINOMYCIN] (I: T[dV]P[Sar][NMeV] / II: T[dV]P[Sar][NMeV]; ester I:1-I:C, II:1-II:C; linker I:N-II:N via Actinocin(1to9)) |  |  | 
 |  |  |  |  |  |  | 5.62 | < 4.70 | < 4.70 | 6.10 | COc1cc([C@@H]2c3cc4c(cc3[C@@H](O[C@@H]3O[C@@H]5CO[C@@H](C)O[C@H]5[C@H](O)[C@H]3O)[C@H]3COC(=O)[C@H]23)OCO4)cc(OC)c1O [ETOPOSIDE] |  |  | 
 |  |  |  |  |  |  | 6.70 |  | 6.00 | 8.40 | CC[C@]1(O)C[C@H]2CN(CCc3c([nH]c4ccccc34)[C@@](C(=O)OC)(c3cc4c(cc3OC)N(C=O)[C@H]3[C@@](O)(C(=O)OC)[C@H](OC(C)=O)[C@]5(CC)C=CCN6CC[C@]43[C@@H]65)C2)C1 [VINCRISTINE] |  |  | 

Reference: ChEMBL document CHEMBL1148410, “Antitumor agents. 3. Design, synthesis, and biological evaluation of new pyridoisoquinolindione and dihydrothienoquinolindione derivatives with potent cytotoxic activity” (J Med Chem, 2004)
